Test results taken from ChEMBL document CHEMBL1143829, “Lack of effect of DX-619, a novel des-fluoro(6)-quinolone, on glomerular filtration rate measured by serum clearance of cold iohexol” (Antimicrob Agents Chemother, 2007).

Assays:
[1] = Cmax […] in human after 1 day; format: ADME, organism-based; conditions: in vivo
Outline: (§1)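 Plasma was sampled predose, at end of infusion, and 1, 3 and 9 h post-infusion on days 1 and 4, plus 24 h post-infusion on day 5. Drug was assayed by validated LC-MS/MS (0.02–10 µg/ml). Noncompartmental analysis; Cmax taken by observation without interpolation, with Tmax; day-4 values treated as steady state.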

Homo sapiens [2] = test: Effect on renal function in human assessed as blood urea nitrogen concentration at 800 mg, iv after 11 days relative to baseline; format: functional
Homo sapiens [3] = test: Effect on glomerular filtration rate in human assessed as creatinine clearance rate in plasma per 1.73 m2 at 800 mg, iv after 11 days relative to baseline; format: functional
[4] = Tmax in human plasma; format: ADME, organism-based; outline: as §1
[5] = Clearance in human plasma after 4 days
Homo sapiens [6] = test: Effect on renal function in human assessed as serum creatinine concentration at 800 mg, iv after 11 days relative to baseline; format: functional
Homo sapiens [7] = test: Effect on renal function in human assessed as serum creatinine concentration at 800 mg, iv after 4 days relative to baseline; format: functional
Homo sapiens [8] = test: Effect on glomerular filtration rate in human assessed as iohexol clearance rate in plasma per 1.73 m2 at 800 mg, iv after 4 days relative to baseline; format: functional
Outline: (§2)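 GFR was measured as plasma clearance of iohexol. A single 20 ml bolus (300 mg/ml) was given on days 1, 4 and 11, timed to match 1 h after the end of the day-4 infusion. Blood was drawn at 120, 150, 180, 210, 240, 270 and 300 min and assayed by HPLC-UV. CL0 = dose × b/c1, with b and c1 from linear regression. Change from baseline used a noninferiority mixed-effects comparison with 95% CI.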

Homo sapiens [9] = test: Effect on glomerular filtration rate in human assessed as creatinine clearance rate in plasma per 1.73 m2 at 800 mg, iv after 4 days relative to baseline; format: functional
[10] = Renal clearance in human urine after 4 days; format: ADME, organism-based; conditions: read-out: CL_renal (converted)
Outline: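 Steady-state AUC (AUCss,24) covered 25 h from the start of the day-4 infusion to 24 h after it (linear up/log down rule). CL = dose/AUCss,24. Urine from 0–24 h on day 4 was assayed by LC-MS/MS, and renal clearance = Xu(0–24)/AUCss,24.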

Homo sapiens [11] = test: Effect on renal function in human assessed as creatinine clearance in 24 hrs urine sample at 800 mg, iv after 11 days relative to baseline; format: functional
Outline: (§3)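 Urine was collected over 24 h at baseline (−24 to 0 h), on day 4 (72–96 h) and on day 11 (240–264 h). CLCR = urinary creatinine amount / (SCr × 24 h) × (1.73/BSA), using SCr measured at the start of each collection.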

Homo sapiens [12] = test: Effect on renal function in human assessed as blood urea nitrogen concentration at 800 mg, iv after 4 days relative to baseline; format: functional
Homo sapiens [13] = test: Effect on renal function in human assessed as creatinine clearance in 24 hrs urine sample at 800 mg, iv after 4 days relative to baseline; format: functional; outline: as §3
[14] = Protein binding in human plasma; format: ADME, organism-based; conditions: read-out: PPB (converted)
Outline: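 Plasma ultrafiltrate and matching plasma were sampled on days 1 and 4, predose and 1 and 4 h after infusion start, and assayed by LC-MS/MS (ultrafiltrate range 0.01–5.0 µg/ml). Binding at each time point was calculated from free ultrafiltrate versus total plasma concentration.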

[15] = Cmax at steady state in human after 4 days; format: ADME, organism-based; conditions: in vivo; outline: as §1
Homo sapiens [16] = test: Effect on glomerular filtration rate in human assessed as iohexol clearance rate in plasma per 1.73 m2 at 800 mg, iv after 11 days relative to baseline; format: functional; outline: as §2

Cmax [1]: 8210 ng/mL
Tmax [4]: 1.25 h
clearance [5]: 166 mL/min
CL renal at 96 h [10]: 43.3 mL/min
fraction unbound [14]: 0.35
Cmax [15]: 8850 ng/mL
Compound: COc1c(N2CC[C@@H](C3(N)CC3)C2)ccc2c(=O)c(C(=O)O)cn([C@@H]3C[C@@H]3F)c12
Activity (Homo sapiens [2]): -2.06
Activity (Homo sapiens [3]): 94.3 mL/min
Activity (Homo sapiens [6]): 0.09
Activity (Homo sapiens [7]): 0.3
Activity (Homo sapiens [8]): 1.12 mL/min
Activity (Homo sapiens [9]): 95.52 mL/min
Activity (Homo sapiens [11]): -3.4
Activity (Homo sapiens [12]): 0.69
Activity (Homo sapiens [13]): -32.8
Activity (Homo sapiens [16]): -2.44 mL/min
